Calls of active or inactive are those of the source. The calls are words filed in the database; no cut-off is given here.

The test system of series [1] is NSC. As to the kind of experiment: Induction of GFAP mRNA expression in Sprague-Dawley rat embryonic cortex NSC at 5 uM after 1 day by RT-PCR analysis relative to control. It is filed as functional. The procedure, abridged:
(§1)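 First-strand cDNA was made from 2 µg total RNA using oligo(dT) primers and RevertAid reverse transcriptase. PCR ran 94 °C 5 min, then 26 cycles of 94 °C, 55–58 °C and 72 °C (0.5 min each), with a final 72 °C extension for 10 min.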

Series [2] deals with NSC. Nature of the series: Induction of Sprague-Dawley rat embryonic cortex NSC differentiation assessed as GFAP-positive cells at 5 uM after 4 days by immunocytochemistry analysis relative to control. It is filed as functional. The procedure, abridged:
(§2)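 E14 rat cortical NSCs were grown as neurospheres, dissociated and plated on poly-D-lysine in growth-factor-free medium with 2% B27. They received 5 µM compound or 0.05% DMSO at 37 °C, 5% CO2, for 4 days. Cells were fixed in 4% PFA, stained with anti-GFAP or TuJ1 plus Cy3 secondary, and DAPI-counterstained. Positive/DAPI cells in random fields were normalised to control; mean±SEM, n=6, t-test.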

The test system of series [3] is NSC. As to the kind of experiment: Induction of beta3 tubulin mRNA expression in Sprague-Dawley rat embryonic cortex NSC at 5 uM after 1 day by RT-PCR analysis. It is filed as functional, cell-based. The procedure, abridged:
as §1

Series [4] has as its system NSC. Nature of the series: Induction of Sprague-Dawley rat embryonic cortex NSC differentiation assessed as TuJ1-positive cells at 5 uM after 4 days by immunocytochemistry analysis. The class given is functional, cell-based. The procedure, abridged: as §2
Series [5] relates to NSC. As to the kind of experiment: Induction of S100 mRNA expression in Sprague-Dawley rat embryonic cortex NSC at 5 uM after 1 day by RT-PCR analysis relative to control. The class given is functional. Put shortly:
as §1

Series [6] concerns NSC. Nature of the series: Cytotoxicity against Sprague-Dawley rat embryonic cortex NSC assessed as reduction in nuclei count at 5 uM after 4 days using DAPI staining by fluorescent microscopic analysis. The class given is cell-based. The following applies: 96 h.
In series [7] the test system is NSC. As to the kind of experiment: Cytotoxicity against Sprague-Dawley rat embryonic cortex NSC assessed as changes in morphology at 5 uM after 4 days by microscopic analysis. The following applies: 96 h. It is filed as cell-based.

Consider `O=S(=O)(Cc1ccccc1)NC(c1ccc(F)cc1)c1nnc(-c2ccccc2)o1` (configuration not stated), for which the result with NSC [1], in the series on NSC [2] and with NSC [5] was Active. For the same compound, the outcome in the series on NSC [3] and in the series with NSC [4] was inactive.

In the case of `CC(C)(C)OC(=O)NC(c1ccc(F)cc1)c1nnc(-c2ccccc2)o1` (configuration not stated), the outcome with NSC [1], with NSC [2] and in the series on NSC [5] was Active. Moreover, the result in the series with NSC [3] and with NSC [4] was inactive.

Turning to `O=C(NC(c1ccc(F)cc1)c1nnc(-c2ccccc2)o1)c1ccccc1` (configuration not stated), the result in the series on NSC [1], in the series with NSC [2] and in the series with NSC [5] was Active. In addition, the result in the series with NSC [3] and with NSC [4] was inactive.

For `O=S(=O)(NC(c1ccc(F)cc1)c1nnc(-c2ccccc2)o1)c1ccccc1` (configuration not stated), the outcome with NSC [1], in the series on NSC [2] and in the series on NSC [5] was Active. In addition, the outcome with NSC [3] and in the series on NSC [4] was inactive.

For the compound `O=C(Cc1ccccc1)NC(c1ccccc1)c1nnc(-c2ccccc2)o1` (configuration not stated), the “fold change (FC)” value in the series on NSC [1], in the series with NSC [2] and with NSC [5] was 2 each time. The Activity result in the series with NSC [6] and with NSC [7] was “Non-toxic” in each case. In addition, the result in the series with NSC [3] and in the series with NSC [4] was inactive.

With `O=C(Cc1ccccc1)NC(c1ccc(F)cc1)c1nnc(-c2ccccc2)o1` (configuration not stated), the “fold change (FC)” value in the series on NSC [1], in the series with NSC [2] and in the series with NSC [5] was 2 in each case. Moreover, the outcome in the series with NSC [3] and with NSC [4] was inactive.

The record behind these values is ChEMBL document CHEMBL1921751, “Discovery of small molecules that enhance astrocyte differentiation in rat fetal neural stem cells” (Bioorg Med Chem Lett, 2011).
